Experimental data as given in ChEMBL document CHEMBL1629494, “New amino acid esters of salicylanilides active against MDR-TB and other microbes” (Eur J Med Chem, 2010).

Assays:
Format in all cases: functional
[1] = test system: Enterococcus sp.; test: Antibacterial activity against Enterococcus sp. J14365/08 after 48 hrs by broth microdilution method; conditions: J14365/08, 48 h
Summary of the method: (§1)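 Broth microdilution following […], with twofold compound dilutions in Mueller-Hinton bouillon. Incubated 24 and 48 h at 35 °C in the dark in a humid atmosphere. MIC (IC80) was taken as ≥80% growth reduction versus control, read visually and photometrically.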

[2] = test system: Escherichia coli; test: Antibacterial activity against Escherichia coli CCM 4517 after 24 hrs by broth microdilution method; conditions: CCM 4517, 24 h; summary of the method: as §1
[3] = test system: Escherichia coli; test: Antibacterial activity against Escherichia coli CCM 4517 after 48 hrs by broth microdilution method; conditions: CCM 4517, 48 h; summary of the method: as §1
[4] = test system: Klebsiella pneumoniae; test: Antibacterial activity against Klebsiella pneumoniae D11750/08 after 24 hrs by broth microdilution method; conditions: D11750/08, 24 h; summary of the method: as §1
[5] = test system: Klebsiella pneumoniae; test: Antibacterial activity against Klebsiella pneumoniae D11750/08 after 48 hrs by broth microdilution method; conditions: D11750/08, 48 h; summary of the method: as §1
[6] = test system: Candida albicans; test: Antifungal activity against Candida albicans ATCC 44859 after 24 hrs by broth microdilution method; conditions: ATCC 44859, 24 h
[7] = test system: Candida albicans; test: Antifungal activity against Candida albicans ATCC 44859 after 48 hrs by broth microdilution method; conditions: ATCC 44859, 48 h
[8] = test system: Candida tropicalis; test: Antifungal activity against Candida tropicalis 156 after 24 hrs by broth microdilution method; conditions: Candida tropicalis, 156, 24 h
[9] = test system: Candida tropicalis; test: Antifungal activity against Candida tropicalis 156 after 48 hrs by broth microdilution method; conditions: Candida tropicalis, 156, 48 h
[10] = test system: Pichia kudriavzevii; test: Antifungal activity against Candida krusei E28 after 24 hrs by broth microdilution method; conditions: E28, 24 h
[11] = test system: Pichia kudriavzevii; test: Antifungal activity against Candida krusei E28 after 48 hrs by broth microdilution method; conditions: E28, 48 h
[12] = test system: Nakaseomyces glabratus; test: Antifungal activity against Candida glabrata 20/I after 24 hrs by broth microdilution method
[13] = test system: Nakaseomyces glabratus; test: Antifungal activity against Candida glabrata 20/I after 48 hrs by broth microdilution method
[14] = test system: Trichosporon beigelii; test: Antifungal activity against Trichosporon beigelii 1188 after 24 hrs by broth microdilution method; conditions: Trichosporon beigelii, 1188, 24 h
[15] = test system: Trichosporon beigelii; test: Antifungal activity against Trichosporon beigelii 1188 after 48 hrs by broth microdilution method; conditions: Trichosporon beigelii, 1188, 48 h
[16] = test system: Aspergillus fumigatus; test: Antifungal activity against Aspergillus fumigatus 231 after 24 hrs by broth microdilution method; conditions: Aspergillus fumigatus, 231, 24 h
[17] = test system: Aspergillus fumigatus; test: Antifungal activity against Aspergillus fumigatus 231 after 48 hrs by broth microdilution method; conditions: Aspergillus fumigatus, 231, 48 h
[18] = test system: Lichtheimia corymbifera; test: Antifungal activity against Absidia corymbifera 272 after 24 hrs by broth microdilution method; conditions: Lichtheimia corymbifera, 272, 24 h
[19] = test system: Lichtheimia corymbifera; test: Antifungal activity against Absidia corymbifera 272 after 48 hrs by broth microdilution method; conditions: Lichtheimia corymbifera, 272, 48 h
[20] = test system: Trichophyton mentagrophytes; test: Antifungal activity against Trichophyton mentagrophytes after 24 hrs by broth microdilution method
[21] = test system: Trichophyton mentagrophytes; test: Antifungal activity against Trichophyton mentagrophytes after 48 hrs by broth microdilution method
[22] = test system: Mycobacterium tuberculosis; test: Antimycobacterial activity against drug-sensitive Mycobacterium tuberculosis
[23] = test system: Mycobacterium avium; test: Antimycobacterial activity against Mycobacterium avium
[24] = test system: Mycobacterium kansasii; test: Antimycobacterial activity against Mycobacterium kansasii
[25] = test system: Mycobacterium tuberculosis; test: Antimycobacterial activity against Mycobacterium tuberculosis H37Rv 331/88 after 14 days by micromethod; conditions: H37Rv 331/88, 336 h
Summary of the method: (§2)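 Micromethod in Sula semisynthetic medium, with compounds added as DMSO solutions at 1000, 500, 250, 125, 62, 32, 16, 8, 4, 2, 1, 0.5, 0.25. Inoculum dilutions: H37Rv 10^-3; M. avium 330/88 10^-5; M. kansasii 235/80 10^-4; M. kansasii 6509/96 10^-5. Incubated at 37 °C, read at 14 and 21 days, and at 7 days for M. kansasii. MIC was the lowest concentration inhibiting growth.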

[26] = test system: Mycobacterium tuberculosis; test: Antimycobacterial activity against Mycobacterium tuberculosis H37Rv 331/88 after 21 days by micromethod; conditions: H37Rv 331/88, 504 h; summary of the method: as §2
[27] = test system: Mycobacterium avium; test: Antimycobacterial activity against multidrug-resistant Mycobacterium avium 330/88 after 14 days by micromethod; conditions: 330/88, 336 h; summary of the method: as §2
[28] = test system: Mycobacterium avium; test: Antimycobacterial activity against multidrug-resistant Mycobacterium avium 330/88 after 21 days by micromethod; conditions: 330/88, 504 h; summary of the method: as §2
[29] = test system: Mycobacterium kansasii; test: Antimycobacterial activity against Mycobacterium kansasii 235/80 after 7 days by micromethod; conditions: 235/80, 168 h; summary of the method: as §2
[30] = test system: Mycobacterium kansasii; test: Antimycobacterial activity against Mycobacterium kansasii 235/80 after 14 days by micromethod; conditions: 235/80, 336 h; summary of the method: as §2
[31] = test system: Mycobacterium kansasii; test: Antimycobacterial activity against Mycobacterium kansasii 235/80 after 21 days by micromethod; conditions: 235/80, 504 h; summary of the method: as §2
[32] = test system: Mycobacterium kansasii; test: Antimycobacterial activity against Mycobacterium kansasii 6509/96 after 7 days by micromethod; conditions: 6509/96, 168 h; summary of the method: as §2
[33] = test system: Mycobacterium kansasii; test: Antimycobacterial activity against Mycobacterium kansasii 6509/96 after 14 days by micromethod; conditions: 6509/96, 336 h; summary of the method: as §2
[34] = test system: Mycobacterium kansasii; test: Antimycobacterial activity against Mycobacterium kansasii 6509/96 after 21 days by micromethod; conditions: 6509/96, 504 h; summary of the method: as §2
[35] = test system: Staphylococcus aureus; test: Antibacterial activity against Staphylococcus aureus CCM 4516/08 after 24 hrs by broth microdilution method; conditions: CCM 4516/08, 24 h; summary of the method: as §1
[36] = test system: Staphylococcus aureus; test: Antibacterial activity against Staphylococcus aureus CCM 4516/08 after 48 hrs by broth microdilution method; conditions: CCM 4516/08, 48 h; summary of the method: as §1
[37] = test system: Staphylococcus aureus; test: Antibacterial activity against methicillin-resistant Staphylococcus aureus H5996/08 after 24 hrs by broth microdilution method; conditions: H5996/08, 24 h; summary of the method: as §1
[38] = test system: Staphylococcus aureus; test: Antibacterial activity against methicillin-resistant Staphylococcus aureus H5996/08 after 48 hrs by broth microdilution method; conditions: H5996/08, 48 h; summary of the method: as §1
[39] = test system: Staphylococcus epidermidis; test: Antibacterial activity against Staphylococcus epidermidis H6966/08 after 24 hrs by broth microdilution method; conditions: H6966/08, 24 h; summary of the method: as §1
[40] = test system: Staphylococcus epidermidis; test: Antibacterial activity against Staphylococcus epidermidis H6966/08 after 48 hrs by broth microdilution method; conditions: H6966/08, 48 h; summary of the method: as §1
[41] = test system: Enterococcus sp.; test: Antibacterial activity against Enterococcus sp. J14365/08 after 24 hrs by broth microdilution method; conditions: J14365/08, 24 h; summary of the method: as §1

Measured: MIC

CC(=O)N[C@@H](Cc1ccccc1)C(=O)Oc1cc(Cl)ccc1C(=O)Nc1ccc(Br)cc1
0.98 µM: [35] | [37] | [39]
7.81 µM: [20] | [38] | [41]
1 µM: [22] | [23] | [24]
4 µM: [26] | [27] | [30] | [31] | [32] | [33]
2 µM: [25] | [29]
125 µM: [1] | [3]
62.5 µM: [15] | [16] | [19]
1.95 µM: [36] | [40]
8 µM: [28] | [34]
15.6 µM: [2] | [14] | [18] | [21]
> 125 µM: all other assays above

CC(=O)N[C@@H](Cc1ccccc1)C(=O)Oc1ccc(Cl)cc1C(=O)Nc1cccc(Cl)c1
4 µM: [26]
32 µM: [28]
1 µM: [22] | [23] | [24]
2 µM: [25] | [32]
8 µM: [27] | [29] | [30] | [31] | [33] | [34]
